# Compound activity deposited in PubChem BioAssay by Broad Institute.
# Only some compounds are listed: those with a hit (about 2.5% of all), similar ones and a draw of the others.
# FGF22 binding: binders of human FGF22 protein, primary screen, FGF22 synaptogenesis inhibitor project, biophysical, thermal shift, single point; recombinant FGF22 thermal shift, SYPRO orange fluorescence; percent of sucrose octasulfate shift, DMSO zero; AID 651658, 2012; 340,000 tested, 1.5% active; activity (Tm shift, normalised), % at 9.99 µM; Fibroblast growth factor 22 (Homo sapiens), Q9HCT0;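 active = mean Tm shift, scaled 0 neutral to 100 positive control, at about 1.3% or above, every replicate too, limit read from the data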
# SIRT5 block: SIRT5 desuccinylase inhibitors, primary screen, biochemical, fluorescence imaging, single point, set 5; Purified SirT5, succinyl-peptide AMC, trypsin-coupled fluorescence; inhibition, % at 15 µM; 330,000 tested, 1.1% active; NAD-dependent protein deacylase sirtuin-5, mitochondrial (Homo sapiens), Q9NXA8; AID 652115, 2013; in the data active = inhibition above about 15%
# E-sel inducer: E-selectin induction in HUVECs, primary screen, imaging, HUVEC, immunofluorescence imaging, single point; P16581; normalized: neutral wells 0, TNF-alpha wells 100; activation, % at 7.58 µM; 260,000 tested, 0.37% active; AID 686992, 2013;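 active = mean E-selectin-positive cell signal at least 10% of the positive control, reached in at least 60% of replicates, without over 20% cell loss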
# Target sequence (P16581 whole entry, looked up): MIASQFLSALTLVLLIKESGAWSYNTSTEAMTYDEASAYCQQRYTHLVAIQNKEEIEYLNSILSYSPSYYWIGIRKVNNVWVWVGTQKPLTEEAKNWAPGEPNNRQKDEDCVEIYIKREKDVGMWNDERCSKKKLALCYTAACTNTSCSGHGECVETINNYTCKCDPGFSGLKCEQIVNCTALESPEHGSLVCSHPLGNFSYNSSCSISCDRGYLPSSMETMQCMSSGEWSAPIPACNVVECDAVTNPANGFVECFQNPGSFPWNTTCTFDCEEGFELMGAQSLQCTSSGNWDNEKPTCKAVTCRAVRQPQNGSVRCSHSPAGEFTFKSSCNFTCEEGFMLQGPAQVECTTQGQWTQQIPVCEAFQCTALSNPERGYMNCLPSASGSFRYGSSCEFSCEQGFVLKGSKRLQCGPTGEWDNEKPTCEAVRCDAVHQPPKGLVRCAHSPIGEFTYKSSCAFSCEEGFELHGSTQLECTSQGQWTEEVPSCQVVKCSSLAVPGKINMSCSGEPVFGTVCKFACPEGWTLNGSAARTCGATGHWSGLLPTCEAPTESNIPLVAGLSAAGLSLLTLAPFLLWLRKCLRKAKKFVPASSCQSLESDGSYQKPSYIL
#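 material = human umbilical vein endothelial cells (HUVEC), E-selectin induction | quantity = 3,000 cells/well | medium = EGM-2 growth medium on 0.1% gelatin-coated wells | technique = immunofluorescence imaging | read-out basis = % PE-positive cells | control set = TNF-alpha positive control, DMSO neutral control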
# miR-122 sensor: miR-122 Renilla sensor signal increase in Huh7, primary screen, miR-122 inhibitor project, cell-based, single point, plate reader | Huh7 miR-122 Renilla luciferase sensor, 48 h; neutral wells = 0, positive control = 100 | activation (reporter increase), % at 12.5 µM | 340,000 tested, 0.3% active;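 active = mean replicate activation score at least 90 and every replicate individually at or above 90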;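 note: higher luciferase means less miR-122 activity so hits act as miR-122 inhibitors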
# S100A4 inh HTS: inhibitors of S100A4-myosin IIA peptide binding, primary screen, biochemical, fluorescence polarization, TAMRA-MyoIIA peptide | inhibition, % at 10.7 µM | 360,000 tested, 0.14% active | AID 652163, 2013;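 active = mean inhibition of at least 70% across replicates, with every replicate also reaching that level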
# Target sequence (P26447 whole entry, looked up): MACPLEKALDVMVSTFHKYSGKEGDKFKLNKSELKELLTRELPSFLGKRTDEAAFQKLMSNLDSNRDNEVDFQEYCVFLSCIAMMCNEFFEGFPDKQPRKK
#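 Test system – S100A4 monomer (human) · Compound – single-point compound testing · Schedule – 5 min incubation before reading · Probe or stimulus – TAMRA-labelled myosin IIA heavy-chain peptide probe, 5 nM · Benchmarks – neutral control DMSO, positive control TFP · Medium – Calcium-containing HEPES buffer, pH 7.2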
# * hit, by the source's call; ? = inconclusive; . = not tested or not shown; + = active, no number; [ ] = dose if it differs, or a comment.
SMILES,FGF22 binding,SIRT5 block,E-sel inducer,miR-122 sensor,S100A4 inh HTS
O=C(NCCN=C1NS(=O)(=O)c2ccccc21)c1ccco1,0.4,20.0*,.,.,?
CCN1/C(=c2/s/c(=C3/C(=O)N(c4ccccc4)N=C3C)n(CC)c2=O)C=Cc2ccccc21,-0.1,-0.8,.,.,-8.7
CCc1cccc2c(C(=O)C(F)(F)F)cn(CC(=O)N3CCOCC3)c12,43.0*,-5.4,.,.,32.9
CS(=O)(=O)N1CC2(C1)[C@@H](c1ccccc1)[C@@H](CO)N2CCC(F)(F)F,-0.5,-6.2,-0.1,.,2.6
O=C(NCC[C@@H]1CC[C@H](NC(=O)c2ccccc2F)[C@H](CO)O1)c1ccc2c(c1)OCO2,-0.2,4.4,-0.2,-11.9[16.7 µM],11.3
CC(C)NC(=O)N(C)C[C@H]1Oc2ccc(NC(=O)CCN3CCOCC3)cc2C(=O)N([C@@H](C)CO)C[C@H]1C,-0.6,0.6,46.3*,-1.5[16.7 µM],-4.1
CN(CC(=O)Nc1ccccc1C(F)(F)F)C(=O)c1ccc(N2C(=O)CCC2=O)cc1,0.3,16.6*,2.6,-1.1,0.4
CC(C)NC(=O)N1[C@H](CO)[C@@H](c2ccccc2)C12CN(Cc1ccccc1)C2,0.0,1.2,0.0,.,7.5
Nc1cccc(-c2cn3cccnc3n2)c1,42.9*,0.1,-0.1,.,-1.4
COc1cc2c(cc1OC)C(c1c(Cl)cccc1Cl)NC(=O)C2 (stereo not given),-0.1,26.2*,.,.,-1.9
O=C(CSc1n[nH]c(=O)[nH]c1=O)c1ccc([N+](=O)[O-])cc1,-0.2,9.2,.,.,-4.3
CN(C)C(=O)c1cc(C(=O)c2ccccc2Cl)c[nH]1,43.0*,-1.2,-0.3,-3.8,3.9
Cc1ccc(S(=O)(=O)NCc2ccccc2)cc1C(=O)NCC1CCCO1 (stereo not given),-0.4,3.5,0.9,.,+
CCCNC(=O)N(C)C[C@@H]1Oc2ncc(-c3ccccc3F)cc2C(=O)N([C@@H](C)CO)C[C@@H]1C,.,.,-0.1,11.1[16.7 µM],.
O=C(CC(F)(F)F)N1C[C@@H]2[C@H](c3ccccc31)[C@@H](CO)N2CC1CCOCC1,-0.8,6.3,-0.1,14.3[16.7 µM],90.1*
C[C@@H]1CN([C@@H](C)CO)C(=O)c2cc(-c3cccc(F)c3)cnc2O[C@@H]1CN(C)C,0.1,7.5,-0.2,-2.6[16.7 µM],-18.0
O=C(NC1=NCCS1)c1ccc(F)c(S(=O)(=O)N2CCOCC2)c1,-0.2,0.0,0.3,2.8,-2.4
CCCC(=O)Nc1ccc2c(c1)OC[C@H](C)N(C(=O)c1ccccc1F)C[C@@H](C)[C@@H](OC)CN(C)C2=O,.,.,-0.1,-9.1[16.7 µM],.
Cc1[nH]n(-c2nc(-c3ccc(Cl)cc3)cs2)c(=O)c1N=Nc1ccc(O)cc1,42.9*,0.1,1.0,-5.5,-0.4
Cc1ccc(-c2csc(Nc3ccc(S(N)(=O)=O)cc3)n2)o1,42.9*,-2.9,-0.7,.,-5.4
CO[C@@H]1CN(C)C(=O)c2ccc(NC(=O)C3CCOCC3)cc2OC[C@@H](C)N(C(=O)Nc2ccc(C(F)(F)F)cc2)C[C@H]1C,-0.1,-1.0,0.2,.,-2.9
CN(C(=O)c1cccc(NC(=O)Cc2ccc(NC(=O)C3CCCN(C(=O)C4CC4)C3)cc2)c1)C1CCCC1 (stereo not given),43.4*,.,0.0,.,-3.0
C[C@H]1CN([C@@H](C)CO)C(=O)Cc2cc(NS(=O)(=O)c3cccs3)ccc2O[C@@H]1CN(C)Cc1ccncc1,0.0,.,.,-4.1[16.7 µM],.
COc1ccc(C(=O)Nc2ccc3c(c2)OC[C@@H](C)N(C(C)=O)C[C@@H](C)[C@@H](OC)CN(C)C3=O)cc1,0.2,2.2,0.1,-1.9[16.7 µM],-1.4
CCc1ccc(NC(=O)C(=O)NCC(O)c2ccccc2)cc1 (stereo not given),43.1*,-1.6,0.8,.,1.3
SMILES,FGF22 binding,SIRT5 block,E-sel inducer,miR-122 sensor,S100A4 inh HTS
CCCNC(=O)C[C@@H]1CC[C@H]2[C@H](COc3ccc(NC(=O)Cc4cccs4)cc3C(=O)N2C)O1,-0.2,.,0.0,206.7*[16.7 µM],.
CCCCCCN1CCN(C2CN(C3CCCCC3)S(=O)(=O)C2)CC1 (stereo not given),0.2,38.7*,0.1,-6.0,1.6
Cc1noc(C)c1S(=O)(=O)Nc1ccc2c(c1)C(=O)N([C@@H](C)CO)C[C@@H](C)[C@H](CN(C)Cc1ccc3c(c1)OCO3)O2,.,.,0.6,.,.
C[C@H](CO)N1C[C@H](C)[C@@H](CN(C)Cc2ccc(C(F)(F)F)cc2)Oc2ccc(NS(=O)(=O)c3cn(C)cn3)cc2CC1=O,-0.5,0.9,2.2,-4.9[16.7 µM],1.8
C[C@@H]1CN([C@H](C)CO)C(=O)Cc2cc(NS(C)(=O)=O)ccc2O[C@H]1CN(C)Cc1ccc(C(=O)O)cc1,0.5,-0.2,-0.1,8.0[16.7 µM],10.5
O=C(C[C@H]1CC[C@@H]2[C@H](COC[C@H](O)CN2S(=O)(=O)c2ccc(Cl)cc2)O1)NCCN1CCCC1,-0.1,-3.0,0.0,-3.0[16.7 µM],-4.1
CN(C)CCN1CCN(C2CN(Cc3cn(Cc4cccc(Cl)c4)nn3)S(=O)(=O)C2)CC1 (stereo not given),-0.2,19.1*,3.7,.,61.0
CCCn1c(SCC(=O)Nc2cccc(C)n2)nc2c1c(=O)n(C)c(=O)n2C,43.1*,-0.6,.,.,5.9
C[C@H](CO)N1C[C@H](C)[C@H](CN(C)S(=O)(=O)c2ccc(Cl)cc2)OCc2cn(nn2)CCCC1=O,.,.,0.3,6.5[16.7 µM],.
COc1ccc(CN(C(=O)c2nsc(Cl)c2Cl)C(C(=O)NC2CCCC2)c2ccc(OC)cc2)cc1 (stereo not given),43.2*,-1.4,.,.,-9.2
O=C(Nc1cccc(F)c1)N1[C@@H]2CNC[C@H]1C2c1ccc(-c2cccnc2)cc1 (stereo not given in full),.,-1.7,0.1,.,-9.0
O=C(CCN1CCCCC1)N[C@@H]1C=C[C@H](CC(=O)N2CCC(Cc3ccccc3)CC2)O[C@H]1CO,0.2,15.3*,-0.7,-6.7[16.7 µM],0.6
C[C@@H]1CCCCO[C@H](CN(C)S(=O)(=O)c2ccc(Cl)cc2)[C@H](C)CN([C@@H](C)CO)C(=O)c2cc(NS(=O)(=O)c3ccc(F)cc3)ccc2O1,0.0,22.1*,.,-10.6[16.7 µM],-3.8
